Shown are actives, neighbours in structure and some others; about 1.8% of the full set was active somewhere.
CHRM5 antagonist: human M5 muscarinic receptor antagonists, primary screen, CHO cells, Fluo-8 calcium fluorescence. Muscarinic acetylcholine receptor M5 (Homo sapiens), P08912. actives 0.59% (n = 360,000). CHO-hM5 cells, ACh EC80. inhibition, % at 3 µM. AID 624040, 2012;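 active = inhibition above a per-plate cutoff, the mean of that plate's test compounds plus 3 SD, cut at about 27% in these data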
Target sequence (P08912 whole entry, looked up): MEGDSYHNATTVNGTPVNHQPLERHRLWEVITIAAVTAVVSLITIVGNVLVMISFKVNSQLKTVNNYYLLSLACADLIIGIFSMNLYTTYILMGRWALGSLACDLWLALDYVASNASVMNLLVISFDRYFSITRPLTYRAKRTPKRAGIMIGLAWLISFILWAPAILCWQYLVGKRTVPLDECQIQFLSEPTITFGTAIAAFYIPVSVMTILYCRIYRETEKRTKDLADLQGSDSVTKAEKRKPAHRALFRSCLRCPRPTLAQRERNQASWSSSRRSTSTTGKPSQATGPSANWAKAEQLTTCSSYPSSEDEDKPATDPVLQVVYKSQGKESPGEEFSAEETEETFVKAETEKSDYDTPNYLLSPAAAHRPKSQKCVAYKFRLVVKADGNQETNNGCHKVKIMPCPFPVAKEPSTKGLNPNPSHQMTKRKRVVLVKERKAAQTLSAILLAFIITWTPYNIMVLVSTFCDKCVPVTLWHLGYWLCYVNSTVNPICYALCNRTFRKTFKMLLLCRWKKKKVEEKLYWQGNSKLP
CHRM4 PAM: human M4 muscarinic receptor positive allosteric modulators, primary screen, CHO-K1 cells, Fluo-8 calcium fluorescence | CHO-K1 hM4/Gqi5, ACh EC20; 0% = ACh EC20, 100% = maximal ACh | activation, % at 3 µM | actives 0.4% (n = 360,000) | AID 624126, 2012;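 active = activation above its plate's cutoff, the mean activation of sample wells plus 3 SD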
CHRM5 PAM: human M5 muscarinic receptor positive allosteric modulators, primary screen, CHO-K1 cells, Fluo-8 calcium fluorescence | activation, % at 3 µM | Muscarinic acetylcholine receptor M5 (Homo sapiens), P08912 | CHO-K1 hM5, ACh EC20 PAM; 0% = ACh EC20, 100% = ACh EC100 | actives 0.3% (n = 360,000) | AID 624038, 2012;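 active = activation above the run cutoff, the mean activation of all test compounds plus 3 SD, cut at about 18% in these data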
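Assay system – human M5 receptor in CHO-K1 cells · Read-out – % activation, ACh-normalized · Technique – Fluo-8 calcium fluorescence · Dosing – single-point, 3 µM nominal · Incubation – Fluo-8 loading 80 min at 37 °C plus 30 min room temperature · Repeats – singlicate, one well per test compound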
CHRM4 agonist: human M4 muscarinic receptor agonists, primary screen, CHO-K1 cells, Fluo-8 calcium fluorescence | actives 0.14% (n = 360,000) | CHO-K1 hM4/Gqi5; vehicle 0%, full acetylcholine response 100% | activation, % at 3 µM;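 active = activation above the run mean over all test wells plus 3 SD, cut at about 32% in these data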;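 also: peak over basal fluorescence ratio per well then scaled between controls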
CHRM4 antagonist: human M4 muscarinic receptor antagonists, primary screen, CHO cells, Fluo-8 calcium fluorescence | Muscarinic acetylcholine receptor M4 (Homo sapiens), P08173 | CHO-hM4 cells, ACh EC80 | inhibition, % at 3 µM | actives 0.73% (n = 360,000) | AID 624125, 2012;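 active = inhibition above its plate's cutoff, the mean inhibition of sample wells plus 3 SD, cut at about 27% in these data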
M5 ag: human M5 muscarinic receptor agonists, primary screen, CHO-K1 cells, Fluo-8 calcium fluorescence. CHO-K1 hM5 cells; 0% DMSO wells, 100% maximal acetylcholine response. Muscarinic acetylcholine receptor M5 (Homo sapiens), P08912. activation, % at 3 µM. actives 0.19% (n = 360,000);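 active = activation above the run's mean over test compounds plus 3 SD, cut at about 23% in these data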;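 also: signal is peak over basal fluorescence ratio across the kinetic read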
Large screens that a line does not name were inactive; ! = not active in a repeat.

COc1cc(C(C)=O)ccc1OCC(=O)Nc1ccc(C)c(S(=O)(=O)N2CCCCCC2)c1	CHRM5 antagonist 32
CC(Oc1ccc(Cl)cc1)C(=O)Nc1ccc(S(=O)(=O)N2CCOCC2)cc1 (stereo not given)	CHRM4 agonist 53, M5 ag 38
COc1ccc(OC)c(-c2c3cc(O)c(=O)cc-3oc3cc(O)c(O)cc23)c1	CHRM4 agonist 60, M5 ag 55
CC1(C(=O)Nc2cnc3ccccc3c2)CCN1C(=O)CCc1ccccc1 (stereo not given)	none
COc1ccc(-c2coc3c(C(=O)N4CCN(C)CC4)cccc23)c(C)c1	none
CCCC(=O)Nc1cc(Cl)ccc1C	none
COC(=O)CCCCCNC(=S)Nc1ccc2[nH]c(=O)[nH]c2c1	none
CCOC(=O)CSc1nc(-c2ccccc2)nc2ccc(F)cc12	CHRM4 PAM 28
O=C(Nc1ccccc1C(F)(F)F)C(O)(c1ccccc1)C1CCCCC1 (stereo not given)	none
O=C(Nc1ccc(C(=O)N2CCCCC2)cc1)Nc1cccc(Cl)c1	none
COc1cc(NC(=S)N2CCCC2)cc(OC)c1	none
COc1ccc(C2=Nc3ccccc3N(C(=O)c3cccnc3)C2C(=O)NC(C)(C)C)cc1 (stereo not given)	none
COc1cc(C2CC(=O)NC3=C2C(=O)CC(C)(C)C3)cc(OC)c1O (stereo not given)	CHRM5 antagonist 27
O=C(O)CC1(CC(=O)Nc2cc(F)ccc2Cl)CCCCC1	none
Cc1ccccc1OCCC(=O)OCC(=O)c1c(N)n(CC(C)C)c(=O)n(C)c1=O	CHRM5 antagonist 34
COc1ccc(NC(=O)CS(=O)CC(=O)Nc2ccc(OC)c(OC)c2)cc1 (stereo not given)	CHRM4 PAM 30
Cc1sc(NC(=O)c2cccs2)c(C(N)=O)c1C	CHRM4 PAM 17.5
CN(Cc1nccn1C)C(=O)c1ccc(OC2CCN(CCc3ccccc3)CC2)cc1	CHRM5 antagonist 28
O=c1cc(CN2CCCCC2)c2ccccc2o1	none
C[C@@]12C(=O)Nc3cc(F)c(F)cc3C(=O)N1[C@H]1c3ccccc3OC[C@@H]1[C@@H]2c1ccccc1	CHRM4 antagonist 71
CCC1CCCCN1S(=O)(=O)c1ccc(NC(=O)c2nc(S(C)(=O)=O)ncc2Cl)cc1 (stereo not given)	CHRM4 antagonist 59
COc1ncnc2c1cnn2-c1ccccc1	CHRM4 PAM 27
CCOC(=O)Cn1cc(Cn2c3ccccc3c(=O)n2C(C)C)nn1	none
COc1ccccc1Cn1c(C)c(C(=O)NCc2ccc(C#N)cc2)sc1=O	CHRM4 agonist 37, M5 ag 28
Cc1ccc(N2CC(C(=O)Nc3ccccc3OC(F)F)CC2=O)cc1 (stereo not given)	none
CCOC(=O)CSc1nc(C)c(CC)c(C)c1C(N)=O	none
CCCOc1cc(N(CC)CC)ccc1/C=C(/C#N)c1nc2ccc(C)cc2[nH]1	CHRM5 antagonist 55.5, CHRM4 antagonist 45.4, M5 ag 39.0
CCN(CC)c1ccc(C=C2C(=O)OC(c3ccccc3)OC2=O)cc1 (stereo not given)	none
CC(C)[C@@H](NC(=O)OC(C)(C)C)c1cc(C(=O)c2c(-c3ccccc3)[nH]c3ccccc23)c(N)s1	none
COc1cc(NC(=O)c2c(F)c(F)c(F)c(F)c2F)c(OC)cc1Cl	CHRM4 antagonist 35.8
COc1ccc(Br)cc1C(=O)NCc1cccnc1	none
CCOc1ccc(S(=O)(=O)N(C)c2ccc(OCC(=O)Nc3nc(-c4cc(OC)ccc4OC)cs3)cc2)cc1	CHRM4 PAM 30.3
CCS(=O)(=O)c1ccc(O)c(NC(=O)CCCC(=O)O)c1	none
C/C=C/C1=CC(=O)C[C@H](c2ccc(OC)c(OC)c2)C1	none
COC(=O)[C@]1(C)N[C@H](CN(C)C(C)=O)[C@@H]2C(=O)N(Cc3ccccc3)C(=O)[C@@H]21	none
CC(CN1CCCCC1)OC(=O)C(C)(c1ccccc1)c1ccccc1 (stereo not given)	CHRM5 antagonist 40
Cn1c(SCc2ccccc2)nc2ccsc2c1=O	CHRM5 antagonist 30
NC(C(=O)O)C1ON=C(Cl)C1O (stereo not given)	none
COc1ccc(-n2ncc3c(Nc4cccc(C)c4)ncnc32)cc1	CHRM4 PAM 19
O=C1CN(c2ccccc2Cl)C(=O)CN1c1ccccc1Cl	none
CN(CCC#N)C(=O)c1cc2c(s1)-c1ccccc1SC2	none
O=C(c1[nH]c(C(F)(F)F)nc1-c1ccccc1)N1CCN(c2ccccc2)CC1	none
O=c1c2ccccc2nc2n1CCS2	none
COc1ccc(O)c(C(=O)c2coc(=N)c(C(=O)Nc3ccc(SC(F)F)cc3)c2)c1	CHRM5 antagonist 28.0
CCOc1ccccc1CN1[C@@H](c2ccc(OC)cc2)CC(C(=O)OC)(C(=O)OC)[C@H]1c1ccccc1	none
COc1ccc(C2=NOC(Cn3nc(C(=O)NCC4CC4)cc3-c3ccccc3)C2)cc1 (stereo not given)	CHRM4 antagonist 29.4
CCCC(=O)N1CCCC1(C)C(=O)Nc1ccc(-n2cccc2)cc1 (stereo not given)	none
COc1cccc(/C=N/Nc2snc(SC)c2C#N)c1O	CHRM4 agonist 35.3
O=c1[nH]c(C2CCN(S(=O)(=O)c3ccc(S(=O)(=O)NC4CC4)cc3)CC2)nc2c1nnn2Cc1ccccc1	CHRM4 antagonist 63
C/C(=N\NC(N)=S)c1ccc(Cl)s1	none
Cc1ccc(S(=O)(=O)N2CCC(C(=O)NCCCN3CCCC3=O)CC2)cc1C	CHRM4 PAM 22
Nc1cccc([N+](=O)[O-])c1	none
CN1CCN(CCCN2c3ccccc3Sc3ccc(C(F)(F)F)cc32)CC1	CHRM4 antagonist 85!
O=c1cc2oc3cc(O)c(O)cc3c(-c3ccccc3O)c-2cc1O	none
C[N+](C)(C)CC(=O)N/N=C/c1c2ccccc2cc2ccccc12	M5 ag 32.0
Cc1ccc(SCC(=O)N2CCCC2)cc1	CHRM5 PAM 19
CCOCC(=O)Nc1ccc([N+](=O)[O-])cc1OC	none
CCN1CCN(c2ccc(NC(=O)c3cccc(S(=O)(=O)N4CCCC4)c3)cc2)CC1	CHRM5 antagonist 50
C=CCc1cccc2cc(C(=O)N3CCN(c4ccccn4)CC3)c(=O)oc12	none
Cc1ccc(S(=O)(=O)CCC(=O)OCCOc2ccc(Br)cc2)cc1	none
O=C1CN(C(=O)c2c(F)cccc2F)C(c2ccc(F)cc2)c2cc(F)ccc2N1 (stereo not given)	none
CCCCCc1c(-c2ccc(Br)cc2)ncn1CCc1ccccc1OC	none
C=CS(=O)(=O)N(Cc1ccc(Cl)c(Cl)c1)C[C@@H](O)CO	none
CCC(C(=O)Nc1ccc(C(=O)N2CCCC2)cc1)c1ccccc1 (stereo not given)	none

Bioassay records (PubChem BioAssay)
